One data set has as its target Translocator protein (Rattus norvegicus, UniProt P16257). As to the kind of experiment: Displacement of [11C]-PK-11195 from TPSO in Sprague-Dawley rat brain homogenate after 30 mins by gamma counting. The class given is tissue-based. (Loss of bound radioactivity is the signal in a displacement assay; it reports binding, not function.)
Data set [1] in a line: Lipophilicity, log D of the compound in octanol-phosphate buffer at pH 7.4 by shake flask method. The class given is physicochemical. In short, it runs like this: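 Radioligand (~200000 cpm) shaken with n-octanol (3.0 g) and 0.1 M sodium phosphate buffer pH 7.4 (3.0 g). Vortexed 3 min at room temperature, centrifuged 3500 rpm for 5 min. Phases weighed and counted; organic layer repartitioned until consistent. LogD = log of the cpm/g octanol to cpm/g buffer ratio. Triplicate.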

Data set [2] deals with Kidney. As to the kind of experiment: Drug uptake in iv dosed Sprague-Dawley rat kidney upto 30 mins by PET scanning. The class given is ADME, organism-based. To be noted: in vivo, 0.5 h. In short, it runs like this:
(§1)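 Comparator radioligand 15–20 MBq/200 μL (0.15–0.18 nmol) injected iv into isoflurane-anesthetized male Sprague-Dawley rats. ROI time–activity curves for lung, heart, kidney, liver and cardiac blood pool. Uptake as decay-corrected SUV normalized to injected activity and body weight. n = 4, mean ± SD.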

The test system of another data set is Liver. As to the kind of experiment: Drug uptake in iv dosed Sprague-Dawley rat liver upto 30 mins by PET scanning. In kind it is ADME, organism-based. As to conditions: in vivo, 0.5 h; call rule not given here. An outline of the steps: as §1
The subject of the next data set is Blood. As to the kind of experiment: Drug uptake in iv dosed Sprague-Dawley rat cardiac blood pool up to 30 mins by PET scanning. In kind it is ADME, organism-based. As to conditions: in vivo, 0.5 h. An outline of the steps: as §1
Data set [3] concerns Lung. As to the kind of experiment: Drug uptake in iv dosed Sprague-Dawley rat lung after 1 min by PET scanning. In kind it is ADME, organism-based. To be noted: in vivo. In short, it runs like this:
as §1

Data set [4] has as its system Lung. As to the kind of experiment: Drug uptake in iv dosed Sprague-Dawley rat lung after 27.5 mins by PET scanning. As to conditions: in vivo. In kind it is ADME, organism-based. An outline of the steps:
as §1

The subject of data set [5] is Heart. As to the kind of experiment: Drug uptake in iv dosed Sprague-Dawley rat heart after 10 mins by PET scanning. The class given is ADME, organism-based. To be noted: in vivo. In short, it runs like this: as §1
Data set [6] deals with Kidney. As to the kind of experiment: Drug uptake in iv dosed Sprague-Dawley rat kidney after 10 mins by PET scanning. The class given is ADME, organism-based. As to conditions: in vivo. In short, it runs like this:
as §1

Data set [7] has as its system Heart. As to the kind of experiment: Drug uptake in iv dosed Sprague-Dawley rat heart upto 30 mins by PET scanning. The class given is ADME, organism-based. To be noted: in vivo, 0.5 h. In short, it runs like this:
as §1

pKi: −log10 of the molar value.

Sequence of Translocator protein (P16257 whole entry, looked up): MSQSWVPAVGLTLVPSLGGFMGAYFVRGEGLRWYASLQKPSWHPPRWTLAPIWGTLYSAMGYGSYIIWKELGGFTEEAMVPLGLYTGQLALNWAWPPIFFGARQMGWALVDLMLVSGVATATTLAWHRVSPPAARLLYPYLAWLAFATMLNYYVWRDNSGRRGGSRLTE

For the compound `CCN(Cc1ccccc1)C(=O)Cn1c(=O)n(C)c2cnc(-c3ccccc3)nc21`, on Translocator protein, the pKi (usually the Ki on a negative log10 scale, so that one unit is a factor of ten) is 9.22. Moreover, the logD – broadly, the decadic logarithm of the distribution of all forms, ionised or not, between an organic phase and buffer at a given pH – in data set [1] was found to be 3.48.

As to `CCN(Cc1cccnc1)C(=O)Cn1c(=O)n(C)c2cnc(-c3ccccc3)nc21`, the pKi on Translocator protein was 7.88. This compound gave a logD in data set [1] of 2.17.

Turning to `CC[C@@H](C)N([11CH3])C(=O)c1cc2ccccc2c(-c2ccccc2Cl)n1`, the Drug uptake entry in the data set with Kidney [2], in the data set with Liver, with Blood, in the data set on Lung [3], in the data set on Lung [4] and in the data set with Heart [5] was “Active” throughout. The Drug uptake result with Kidney [6] and in the data set on Heart [7] was “Active” each time.

On Translocator protein, `CCN(Cc1ccncc1)C(=O)Cn1c(=O)n(C)c2cnc(-c3ccccc3)nc21` showed a pKi of 8.29. In data set [1], this compound yielded a logD of 2.03.

The values are drawn from ChEMBL document CHEMBL2203116, “Synthesis and evaluation of novel carbon-11 labeled oxopurine analogues for positron emission tomography imaging of translocator protein (18 kDa) in peripheral organs” (J Med Chem, 2011).
